Consider 40 compounds from ChEMBL document CHEMBL1132135, “Potent, orally absorbed glucagon receptor antagonists” (Bioorg Med Chem Lett, 1999).

Assay [1] can be described thus: Selectivity ratio between the binding value of human glucagon receptor (GGR) with Mg+2 and the value of p38 kinase.
The target of assay [2] is T1, Glucagon receptor (Homo sapiens, UniProt P47871). As to the kind of experiment: biochemical. The format is cell-based, CHO.
For assay [3], the target named is Glucagon receptor (Mus musculus) (UniProt Q61606). Put plainly: Binding affinity towards glucagon receptor determined by reduction in binding of 125 I-glucagon to the murine glucagon receptor (mGLUR) expressed on CHO cells in presence of Mg+2 at 1 uM. It counts as cell-based.
Assay [4] concerns the target Mitogen-activated protein kinase 14 (Homo sapiens, UniProt Q16539). As to the kind of experiment: Inhibitory activity against p38-alpha kinase.
Assay [5] has as its target T2, Glucagon receptor (Mus musculus, UniProt Q61606). As to the kind of experiment: Binding affinity towards glucagon receptor determined by reduction in binding of [125I]glucagon to the murine glucagon receptor (GGR) expressed on CHO cells in absence of Mg+2. It counts as cell-based.
In assay [6] the target is T1, Glucagon receptor. As to the kind of experiment: Binding affinity towards glucagon receptor determined by reduction in binding of [125I]glucagon to the human glucagon receptor (GGR) expressed on CHO cells in presence of Mg+2. The format is cell-based. The essentials: (§1)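 Radioligand binding to the glucagon receptor was run with 5 mM Mg2+ added, described as a physiological concentration.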

For assay [7], the target named is T2, Glucagon receptor. As to the kind of experiment: (§2) Binding affinity towards glucagon receptor determined by reduction in binding of 125 I-glucagon to the murine glucagon receptor (mGLUR) expressed on CHO cells in presence of Mg+2. It counts as cell-based. The essentials: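 Mg2+ added at 5 mM, a physiological level, to the binding medium. IC50 reported in µM, with the number of determinations noted; where no IC50 was reached, percent inhibition is given at a single tested concentration.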

Assay [8] addresses Glucagon receptor (Mus musculus) (UniProt Q61606). Put plainly: Binding affinity towards glucagon receptor determined by reduction in binding of 125 I-glucagon to the murine glucagon receptor (mGLUR) expressed on CHO cells in presence of Mg+2 at 3 uM. The format is cell-based.
Assay [9] deals with T1, Glucagon receptor. Put plainly: Binding affinity towards glucagon receptor determined by reduction in binding of 125 I-glucagon to the human glucagon receptor (hGLUR) expressed on CHO cells in absence of Mg+2 at 2 uM. It counts as cell-based.
Assay [10] concerns the target Glucagon receptor (Mus musculus) (UniProt Q61606). The assay is described as §2. It counts as cell-based. The note with it: concentration not given here. The essentials:
as §1

Assay [11] is described as follows: Inhibition of p38 kinase at 1 uM.

As a reminder, the pIC50 is the IC50 on a negative log10 scale, so that one unit is a factor of ten. For orientation: inhibition means the percentage by which the read-out fell short of the control.

Molecules are shown by their SMILES. pIC50: −log10 of the molar value.

T2 sequence (Q61606 whole entry): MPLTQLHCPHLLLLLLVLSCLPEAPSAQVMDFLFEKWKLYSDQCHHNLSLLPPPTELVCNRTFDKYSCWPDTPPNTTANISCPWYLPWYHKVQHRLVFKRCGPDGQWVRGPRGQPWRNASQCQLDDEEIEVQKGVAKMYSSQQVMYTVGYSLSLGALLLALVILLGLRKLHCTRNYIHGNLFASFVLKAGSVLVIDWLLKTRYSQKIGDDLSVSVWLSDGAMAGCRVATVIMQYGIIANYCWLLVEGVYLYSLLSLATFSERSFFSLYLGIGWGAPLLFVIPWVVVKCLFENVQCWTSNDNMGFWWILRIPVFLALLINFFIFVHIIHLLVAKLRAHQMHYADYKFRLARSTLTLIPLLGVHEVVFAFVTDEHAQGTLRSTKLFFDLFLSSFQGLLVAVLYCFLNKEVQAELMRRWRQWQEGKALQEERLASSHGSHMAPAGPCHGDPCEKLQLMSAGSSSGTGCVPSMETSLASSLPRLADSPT
Glucagon receptor (Mus musculus), sequence (Q61606 whole entry): as above
Mitogen-activated protein kinase 14, sequence (Q16539 whole entry): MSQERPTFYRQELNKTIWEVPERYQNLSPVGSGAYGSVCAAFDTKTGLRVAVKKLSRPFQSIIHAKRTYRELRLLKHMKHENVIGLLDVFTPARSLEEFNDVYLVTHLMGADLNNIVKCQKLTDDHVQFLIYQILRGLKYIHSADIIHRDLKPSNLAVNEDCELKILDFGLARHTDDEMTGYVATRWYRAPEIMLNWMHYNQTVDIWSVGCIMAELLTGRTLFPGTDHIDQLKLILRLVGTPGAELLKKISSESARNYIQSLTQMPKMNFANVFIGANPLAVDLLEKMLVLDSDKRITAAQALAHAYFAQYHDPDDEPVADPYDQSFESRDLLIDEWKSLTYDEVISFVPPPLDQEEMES
T1 sequence (P47871 whole entry): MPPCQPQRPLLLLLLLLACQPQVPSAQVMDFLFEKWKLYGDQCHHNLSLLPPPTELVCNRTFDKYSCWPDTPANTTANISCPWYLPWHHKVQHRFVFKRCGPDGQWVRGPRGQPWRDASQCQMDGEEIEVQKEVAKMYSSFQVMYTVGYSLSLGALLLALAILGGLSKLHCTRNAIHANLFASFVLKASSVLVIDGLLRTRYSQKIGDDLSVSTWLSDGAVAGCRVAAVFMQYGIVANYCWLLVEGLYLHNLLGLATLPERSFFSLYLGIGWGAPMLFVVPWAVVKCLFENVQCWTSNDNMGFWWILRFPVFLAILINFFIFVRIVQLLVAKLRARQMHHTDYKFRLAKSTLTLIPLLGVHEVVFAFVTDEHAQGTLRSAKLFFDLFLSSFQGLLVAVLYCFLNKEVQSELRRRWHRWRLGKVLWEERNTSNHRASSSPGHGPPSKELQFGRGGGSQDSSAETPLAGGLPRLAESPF

Take `Fc1ccc(-c2cc(-c3ccc(Cl)cc3Cl)[nH]c2-c2ccncc2)cc1`: in assay [1], the Ratio was found to be 2.2. Moreover, the pIC50 in assay [2] is 7.40; in [4], 6.38; in assay [5], 6.47; in assay [6], 6.02. Besides, the inhibition in [3] was 13%.

`CCOC(=O)c1ccc(-c2cc(-c3ccc(F)cc3)c(-c3ccncc3)[nH]2)cc1`: the results for the pIC50 in assay [2] and in assay [4] were 6.07 and 6.59, respectively.

`CSc1ccc(-c2cc(-c3ccc(F)cc3)c(-c3ccncc3)[nH]2)cc1`: the pIC50 was 6.54 in [2] and 5.91 in assay [4].

On to `CC(C)Oc1ccccc1-c1cc(-c2ccc(Cl)cc2)[nH]c1-c1ccncc1`, for which the Ratio in assay [1] came out at 0.16. The pIC50 in [2] was 7.52; in [7], below 6.00; in assay [4], 5.26; in assay [5] it was 6.15; in assay [6], 6.04.

Turning to `C=CCOc1ccccc1-c1cc(-c2ccc(Cl)cc2)[nH]c1-c1ccncc1`, the Ratio in assay [1] is 0.05. Further, the pIC50 in [2] was 7.77; in assay [4], 5.32; in assay [5], 6.57; in [6] it was 6.59. For the same compound, the inhibition in assay [8] was 50%.

`Clc1ccc(-c2cc(-c3ccccc3Br)c(-c3ccncc3)[nH]2)cc1`: the Ratio in assay [1] turned out to be 2.3. Moreover, the pIC50 in assay [2] is 7.59; in assay [4], 6.00; in assay [6], 5.64.

For the compound `O=C(O)c1ccc(-c2cc(-c3ccc(F)cc3)c(-c3ccncc3)[nH]2)cc1`, the figures for the pIC50 in assay [2] and in assay [4] were below 5.52 and 7.05, respectively.

For the compound `CN1CCC(c2cc(-c3ccc(F)cc3)c(-c3ccncc3)[nH]2)CC1`, the Ratio in [1] was above 130. The same compound showed a pIC50 in [4] of 7.70. The inhibition in assay [9] came out at 7%.

As to `COc1ccc(-c2cc(-c3ccc(F)cc3)c(-c3ccncc3)[nH]2)cc1`, the pIC50 in [2] is 6.23; in assay [4] it was 5.55.

For the compound `CCOc1ccccc1-c1cc(-c2ccc(Cl)cc2)[nH]c1-c1ccncc1`, the Ratio in assay [1] came to 0.03. Besides, the negative logarithm of the IC50 (pIC50) in [2] is 7.40; in assay [4] it was 4.85; in assay [5] it was 6.47; in assay [6], 6.30. Besides, the inhibition in assay [10] is 22%.

Take `Fc1ccc(-c2cc[nH]c2-c2ccncc2)cc1`: in assay [1], the Ratio is above 18. Moreover, the pIC50 in assay [2] was below 5.52; in [4] it was 6.80; in [6] it was below 5.52.

For `CCc1ccc(-c2cc(-c3ccc(F)cc3)c(-c3ccncc3)[nH]2)cc1`, the results for the pIC50 in assay [2] and in assay [4] were 6.43 and 5.87, respectively.

As to `CCOC(=O)c1cc(-c2ccc(Cl)cc2)[nH]c1-c1ccncc1`, the pIC50 in [2] was 7.05; in [7] it was below 5.52; in assay [4], below 6.00; in assay [5], 6.30; in [6], 6.40.

In the case of `Cc1ccc(-c2cc(-c3ccc(F)cc3)c(-c3ccncc3)[nH]2)cc1`, in assay [1], the Ratio amounted to 1.3. Besides, the pIC50 in [2] was 6.60; in assay [4], 5.77; in [6] it was 5.66.

Take `Cc1cc(-c2ccc(F)cc2)c(-c2ccncc2)[nH]1`: the Ratio in assay [1] is above 9. The pIC50 in [2] was below 5.52; in assay [4], 6.49.

`O=C(O)c1cc(-c2ccc(Cl)cc2)[nH]c1-c1ccncc1`: the pIC50 in assay [2] was below 5.52; in [4] it was below 6.00.

Regarding `O=[N+]([O-])c1ccc(-c2cc(-c3ccc(F)cc3)c(-c3ccncc3)[nH]2)cc1`, the pIC50 in assay [2] is 6.44; in assay [4] it was 7.30.

`Fc1ccc(-c2cc(-c3ccc(Cl)cc3)[nH]c2-c2ccncc2)cc1`: the Ratio in [1] is 0.57. The pIC50 in [2] was 7.10; in [4], 5.85; in [5], 6.70; in assay [6] it was 6.10. In assay [3], the inhibition is 43%.

On to `CC(C)COc1ccccc1-c1cc(-c2ccc(Cl)cc2)[nH]c1-c1ccncc1`, for which the Ratio in assay [1] came to 0.05. Moreover, the pIC50 was 8.52 in assay [2], 5.42 in assay [4], 6.82 in assay [5] and 6.70 in assay [6]. Besides, the inhibition in assay [10] was 17%.

On to `COc1ccccc1-c1cc(-c2ccc(Cl)cc2)[nH]c1-c1ccncc1`, for which the Ratio in assay [1] came to 0.18. In addition, the negative logarithm of the IC50 (pIC50) in assay [2] is 7.15; in assay [4], 5.58; in [5] it was 6.40; in assay [6], 6.30. The inhibition in assay [10] worked out at 6%.

For the compound `C[S+]([O-])c1ccc(-c2cc(-c3ccc(F)cc3)c(-c3ccncc3)[nH]2)cc1` (stereo unspecified), the pIC50 is 5.96 in [2] and 6.17 in assay [4].

With `Clc1ccc(-c2cc(C3CCCCC3)c(-c3ccncc3)[nH]2)cc1`, the pIC50 is 7.00 in assay [2]; below 5.52 in [7]; below 5.00 in assay [4]; 7.22 in [5]; below 5.52 in assay [6].

`O=C(NCc1ccccc1)c1cc(-c2ccc(Cl)cc2)[nH]c1-c1ccncc1` had a pIC50 in assay [2] below 5.52. In addition, in assay [11], the inhibition came out at 0%.

Take `Fc1ccc(-c2cc(C3CCCCC3)[nH]c2-c2ccncc2)cc1`: the Ratio in assay [1] worked out at 2.7. Moreover, the pIC50 in assay [2] was 7.05; in assay [7] it was below 6.00; in assay [4] it was 6.74; in assay [5], below 6.00; in [6], 6.31.

Consider `CCCOc1cc(Br)ccc1-c1cc(-c2ccc(Cl)cc2)[nH]c1-c1ccncc1`, for which the pIC50 in assay [2] is 8.40; in assay [7], 6.08; in [5], 7.31; in assay [6], 6.89.

Turning to `N#Cc1ccc(-c2cc(-c3ccc(F)cc3)c(-c3ccncc3)[nH]2)cc1`, the Ratio in assay [1] is 102. Moreover, the pIC50 in assay [2] was 6.85; in assay [4], 7.30; in assay [5] it was 6.64; in assay [6], 5.31. Moreover, the inhibition in assay [8] came to 42%.

Take `Fc1ccc(-c2cc(-c3ccccc3)[nH]c2-c2ccncc2)cc1`: the pIC50 is 6.41 in assay [2], 6.10 in assay [4] and 5.57 in assay [5].

Turning to `COc1ccc(-c2cc(-c3ccc(Cl)cc3)[nH]c2-c2ccncc2)cc1`, the Ratio in [1] came out at 1.4. Also, the pIC50 is 7.00 in [2], 5.94 in assay [4], 6.62 in [5] and 5.80 in [6]. For the same compound, the inhibition in assay [3] was determined as 16%.

In turn, `C[S+]([O-])c1ccc(-c2cc(-c3ccncc3)c(-c3ccc(F)cc3)[nH]2)cc1` (stereo unspecified) gave a pIC50 in assay [4] of 8.28. The inhibition in assay [9] came out at 31%.

For `Clc1ccc(-c2ccc(-c3ccncc3)[nH]2)cc1`, the pIC50 is 6.85 in [2]; below 5.52 in assay [7]; below 5.00 in assay [4]; 6.15 in assay [5]; below 5.52 in assay [6].

As for `CC(C)(C)c1ccc(-c2cc(-c3ccc(F)cc3)c(-c3ccncc3)[nH]2)cc1`, the pIC50 in assay [2] is 6.07; in assay [4], below 5.00.

For the compound `CCCOc1ccccc1-c1cc(-c2ccc(Cl)cc2)[nH]c1-c1ccncc1`, the Ratio in [1] worked out at 0.05. Moreover, the pIC50 in [2] was 8.10; in [7], 6.15; in assay [4], 5.55; in assay [5], 7.52; in [6] it was 6.85.

As to `CSc1ccc(-c2cc(-c3ccncc3)c(-c3ccc(F)cc3)[nH]2)cc1`, in [4], the pIC50 is 7.36. The same compound gave an inhibition in assay [9] of 0%.

Turning to `Clc1ccc(-c2cc(-c3ccc(Br)cc3)c(-c3ccncc3)[nH]2)cc1`, the Ratio in assay [1] was found to be 7.6. In addition, the pIC50 in assay [2] is 6.85; in assay [4], 6.52; in assay [6] it was 5.64.

With `Clc1ccc(-c2cc(-c3ccccc3)c(-c3ccncc3)[nH]2)cc1`, the Ratio in assay [1] was 1.8. Also, the pIC50 in assay [2] was 7.22; in assay [4], 6.68; in assay [6] it was 6.42.

Consider `CCCCCCOc1ccccc1-c1cc(-c2ccc(Cl)cc2)[nH]c1-c1ccncc1`, for which the Ratio in assay [1] came out at 0.18. For the same compound, the pIC50 in [2] is 7.40; in assay [4], 5.57; in assay [5], 6.47; in [6], 6.30. Besides, in assay [3], the inhibition stood at 22%.

Turning to `CC(C)c1cc(-c2ccc(Cl)cc2)[nH]c1-c1ccncc1`, the pIC50 is 7.49 in [2]; below 5.52 in assay [7]; below 5.00 in assay [4]; 7.22 in [5]; 6.96 in assay [6].

Regarding `Nc1ccc(-c2cc(-c3ccc(F)cc3)c(-c3ccncc3)[nH]2)cc1`, the pIC50 in [2] was 5.85; in assay [4], 6.72.

On to `Fc1ccc(-c2cc(-c3cccc(Cl)c3)[nH]c2-c2ccncc2)cc1`, for which, in [1], the Ratio amounted to 2.3. Also, the pIC50 in assay [2] was 7.40; in [4], 6.38; in assay [5] it was 6.34; in assay [6], 6.00. In addition, the inhibition in assay [3] came to 28%.

Regarding `COc1cccc(-c2cc(-c3ccc(Cl)cc3)[nH]c2-c2ccncc2)c1`, in assay [1], the Ratio amounted to 1.1. Moreover, the values for the pIC50 in assay [2], in assay [4] and in assay [6] were 7.22, 6.38 and 6.35, respectively.
